The array DNA melting data of Ke et al. (doi:10.1101/2024.01.08.574731)

Experiments:
[1] = folding enthalpy; higher = less favourable; fluorescence melt of hairpins on a sequencing array, two-state fit; conditions: sodium 0.088 M
In short: (§1)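 Hairpins were imaged by Cy3 fluorescence on a sequenced MiSeq flow cell with annealed Cy3 and quencher oligos, in 50 mM Na-HEPES pH 8.0, 25 mM NaCl, in 2.5 °C steps up to 60 °C. Bootstrapped two-state fits of normalised signals gave melting temperature and folding enthalpy. Four replicates were combined by inverse variance, and fitted temperatures were raised by 9.35 °C to match UV melts.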

[2] = melting temperature; fluorescence melt of hairpins on a sequencing array, two-state fit, raised by 9.35 °C to match UV melts; conditions: sodium 0.088 M
In short: as §1

| Sequence | folding enthalpy [1] | Tm [2] |
| --- | --- | --- |
| GTCCACGGAAACGTGAAC ((.((((....)))).)) | -75.8 kJ/mol | 45.5 °C |
| GTCCAGACGAAAGTCGAC (((..(((....)))))) | -46.4 kJ/mol | 36.9 °C |
| GTCCAGGCGAAAGCCGAC (((..(((....)))))) | -40.2 kJ/mol | 37 °C |
| GTCCAGTCGAAAGACGAC (((..(((....)))))) | -62.6 kJ/mol | 34.8 °C |
| GTCCATCGAAAGATAGAC (((.(((....))).))) | -127 kJ/mol | 35.2 °C |
| GTCCATCGAAAGATGAC (((.(((....)))))) | -70.7 kJ/mol | 42.5 °C |
| GTCCATGGAAACACGGAC ((((.((....)).)))) | -105 kJ/mol | 42.1 °C |
| GTCCATGGAAACATGGGC (.(((((....))))).) | -180 kJ/mol | 54 °C |
| GTCCCACCGAAAGGTGAC (((..(((....)))))) | -34.8 kJ/mol | 27 °C |
| GTCCCAGCGAAAGCTGAC (((..(((....)))))) | -36.9 kJ/mol | 22.4 °C |
| GTCCCAGGAAACTGGAAC ((.((((....)))).)) | -92 kJ/mol | 35.8 °C |
| GTCCCAGGAAACTGGGAC (((((((....))))))) | -149 kJ/mol | 68.8 °C |
| GTCCCCCCGAAAGGGGAC (((..(((....)))))) | -70.8 kJ/mol | 59.5 °C |
| GTCCCCCGAAAGGGTGAC (((.(((....))).))) | -118 kJ/mol | 52.5 °C |
| GTCCCCGAAAGGGACGAC ((((((....)))..))) | -75.4 kJ/mol | 69.3 °C |
| GTCCCCGAAAGGGGAGAC ((((((....)))..))) | -34.5 kJ/mol | 54.2 °C |
| GTCCCCGAAAGGGTGGAC ((((((....)))..))) | -61.7 kJ/mol | 48.9 °C |
| GTCCCCGAAAGGGTTGAC ((((((....)))..))) | -63.8 kJ/mol | 33.7 °C |
| GTCCCGGGAAACCAGGAC ((((.((....)).)))) | -95.1 kJ/mol | 46 °C |
| GTCCGAGGAAACTCGGGC (.(((((....))))).) | -127 kJ/mol | 59.5 °C |
| GTCCGATCGAAAGATGAC (((..(((....)))))) | -44.8 kJ/mol | 28.3 °C |
| GTCCGCCGAAAGGCGAC (((.(((....)))))) | -39.9 kJ/mol | 52.5 °C |
| GTCCGCGAAAGCGAGAC ((((((....))).))) | -59.2 kJ/mol | 59.2 °C |

| Sequence | folding enthalpy [1] | Tm [2] |
| --- | --- | --- |
| GTCCGCGAAAGCGATGAC ((((((....)))..))) | -66.4 kJ/mol | 38.3 °C |
| GTCCGCGAAAGCGCAGAC ((((((....)))..))) | -61.3 kJ/mol | 40.8 °C |
| GTCCGCGAAAGCGGGGAC ((((((....)))..))) | -34.6 kJ/mol | 47.3 °C |
| GTCCGCGAAAGCGTCGAC ((((((....)))..))) | -55.5 kJ/mol | 37.2 °C |
| GTCCGCGGAAACGCGAAC ((.((((....)))).)) | -69 kJ/mol | 50.9 °C |
| GTCCGCGGAAACGTGGGC (.((.((....)).)).) | -111 kJ/mol | 53 °C |
| GTCCGGACGAAAGTCGAC (((..(((....)))))) | -58.7 kJ/mol | 35.5 °C |
| GTCCGGGGAAACCCGGGC (.(((((....))))).) | -90.5 kJ/mol | 65 °C |
| GTCCGTCGAAAGACAGAC (((.(((....))).))) | -93.4 kJ/mol | 47 °C |
| GTCCTACGAAAGTAGAC (((.(((....)))))) | -75.7 kJ/mol | 39.6 °C |
| GTCCTAGCGAAAGCTGAC (((..(((....)))))) | -52.9 kJ/mol | 31.5 °C |
| GTCCTCCGAAAGGATGAC (((.(((....))).))) | -129 kJ/mol | 48.6 °C |
| GTCCTCGAAAGAGAGGAC ((((((....)))..))) | -127 kJ/mol | 52.9 °C |
| GTCCTCGAAAGAGCGGAC ((((((....)))..))) | -92.3 kJ/mol | 36.1 °C |
| GTCCTCGAAAGAGGTGAC ((((((....)))..))) | -48.7 kJ/mol | 35.5 °C |
| GTCCTCGAAAGAGTGGAC ((((((....)))..))) | -98.9 kJ/mol | 41.6 °C |
| GTCCTCGGAAACGAGAAC ((.((((....)))).)) | -86.5 kJ/mol | 39.7 °C |
| GTCCTGGGAAACCAGGGC (.(((((....))))).) | -149 kJ/mol | 56.9 °C |
| GTCCTTCGAAAGAAGAC (((.(((....)))))) | -76.5 kJ/mol | 36.7 °C |
| GTCCTTTCGAAAGAAGAC (((..(((....)))))) | -64.2 kJ/mol | 28.5 °C |
| GTCGAACCGAAAGGTGAC (((..(((....)))))) | -75.3 kJ/mol | 42 °C |
| GTCGAAGGAAACTTCGGC (.(((((....))))).) | -180 kJ/mol | 51.3 °C |
| GTCGACGAAAGTCCGGAC ((((((....)))..))) | -75.7 kJ/mol | 37 °C |

| Sequence | folding enthalpy [1] | Tm [2] |
| --- | --- | --- |
| GTCGACGAAAGTCCTGAC ((((((....)))..))) | -53.8 kJ/mol | 31.6 °C |
| GTCGACGAAAGTCGGGAC ((((((....)))..))) | -44.1 kJ/mol | 39.1 °C |
| GTCGACGAAAGTCGTGAC ((((((....)))..))) | -42 kJ/mol | 43.6 °C |
| GTCGAGCGAAAGCTGAC (((.(((....)))))) | -83.6 kJ/mol | 57.7 °C |
| GTCGATCCGAAAGGAGAC (((..(((....)))))) | -94.8 kJ/mol | 40 °C |
| GTCGCAGAAATGCGAC ((((((....)))))) | -159 kJ/mol | 69.1 °C |
| GTCGCAGGAAACTGTGAC (((.(((....))).))) | -177 kJ/mol | 53.9 °C |
| GTCGCCCGAAAGGGGAC (((.(((....)))))) | -89.4 kJ/mol | 55.2 °C |
| GTCGCCGAAAGGCACGAC ((((((....)))..))) | -65.2 kJ/mol | 48.4 °C |
| GTCGCCGAAAGGCAGGAC ((((((....)))..))) | -54.6 kJ/mol | 50.4 °C |
| GTCGCCGAAAGGCTAGAC ((((((....)))..))) | -70.5 kJ/mol | 47.1 °C |
| GTCGCCGAAAGGCTGAC ((((((....))).))) | -74.4 kJ/mol | 57.1 °C |
| GTCGCCGGAAACGACGAC ((((.((....)).)))) | -182 kJ/mol | 57.5 °C |
| GTCGCGACGAAAGTCGAC (((..(((....)))))) | -34.7 kJ/mol | 38.2 °C |
| GTCGCGCCGAAAGGCGAC (((..(((....)))))) | -32.2 kJ/mol | 43 °C |
| GTCGCGCGAAAGCGGAC (((.(((....)))))) | -64.5 kJ/mol | 56.5 °C |
| GTCGCGGGAAACCACGAC ((((.((....)).)))) | -183 kJ/mol | 53.4 °C |
| GTCGCGTCGAAAGACGAC (((..(((....)))))) | -36 kJ/mol | 35.5 °C |
| GTCGCTACGAAAGTAGAC (((..(((....)))))) | -60.9 kJ/mol | 33.3 °C |
| GTCGGACCGAAAGGTGAC (((..(((....)))))) | -75.2 kJ/mol | 41.3 °C |
| GTCGGACGAAAGTCAGAC (((.(((....))).))) | -167 kJ/mol | 59.3 °C |
| GTCGGAGGAAACTCTGGC (.(.(((....))).).) | -118 kJ/mol | 37.2 °C |
| GTCGGCCGAAAGGCGGAC (((.(((....))).))) | -115 kJ/mol | 67.8 °C |

| Sequence | folding enthalpy [1] | Tm [2] |
| --- | --- | --- |
| GTCGGCGAAAGCCTTGAC ((((((....)))..))) | -54.5 kJ/mol | 40.5 °C |
| GTCGGCGGAAACGTCGAC ((((.((....)).)))) | -215 kJ/mol | 62 °C |
| GTCGGGCGAAAGCCAGAC (((.(((....))).))) | -125 kJ/mol | 65.2 °C |
| GTCGGGGGAAACCTCGAC ((((.((....)).)))) | -185 kJ/mol | 55.5 °C |
| GTCGGTACGAAAGTAGAC (((..(((....)))))) | -44.6 kJ/mol | 31.9 °C |
| GTCGGTGGAAACACTGAC (((.(((....))).))) | -170 kJ/mol | 54.4 °C |
| GTCGTACGAAAGTATGAC (((.(((....))).))) | -175 kJ/mol | 54.3 °C |
| GTCGTAGGAAACCACGAC (((((.(....).))))) | -133 kJ/mol | 49.1 °C |
| GTCGTAGGAAACTATGAC (((.(((....))).))) | -148 kJ/mol | 45.2 °C |
| GTCGTAGGAAACTGCGAC ((((.((....)).)))) | -231 kJ/mol | 53.5 °C |
| GTCGTAGGAAACTGTGAC (((..((....))..))) | -69.4 kJ/mol | 30.8 °C |
| GTCGTCCCGAAAGGGGAC (((..(((....)))))) | -48.7 kJ/mol | 45.1 °C |
| GTCGTCCGAAAGGAGAC (((.(((....)))))) | -86.3 kJ/mol | 49.3 °C |
| GTCGTCGAAAGACAGAC ((((((....))).))) | -112 kJ/mol | 51.6 °C |
| GTCGTCGAAAGACAGGAC ((((((....)))..))) | -76.5 kJ/mol | 41 °C |
| GTCGTCGAAAGACTGAC ((((((....))).))) | -81 kJ/mol | 47.5 °C |
| GTCGTCGAAAGACTTGAC ((((((....)))..))) | -71.1 kJ/mol | 38.4 °C |
| GTCGTCGGAAACGACGGC (.(((((....))))).) | -105 kJ/mol | 65.5 °C |
| GTCGTCTCGAAAGAGGAC (((..(((....)))))) | -90.6 kJ/mol | 39 °C |
| GTCGTGAAAACGAC (((((....))))) | -128 kJ/mol | 60.8 °C |
| GTCGTGCCGAAAGGCGAC (((..(((....)))))) | -58.2 kJ/mol | 44.6 °C |
| GTCGTGCGAAAGCAAGAC (((.(((....))).))) | -145 kJ/mol | 59.7 °C |
